The record followed here is ChEMBL document CHEMBL5104191, “Identification of Novel 2,4,5-Trisubstituted Pyrimidines as Potent Dual Inhibitors of Plasmodial PfGSK3/PfPK6 with Activity against Blood Stage Parasites In Vitro” (J Med Chem, 2022).

Series [1] in a line: Inhibition of Plasmodium falciparum PK6 measured after 2 hrs by luciferin-based luminescence assay.
Series [2] deals with T1, Glycogen synthase kinase 3 (Plasmodium falciparum (isolate 3D7)) (UniProt O77344).
T1 sequence (whole entry): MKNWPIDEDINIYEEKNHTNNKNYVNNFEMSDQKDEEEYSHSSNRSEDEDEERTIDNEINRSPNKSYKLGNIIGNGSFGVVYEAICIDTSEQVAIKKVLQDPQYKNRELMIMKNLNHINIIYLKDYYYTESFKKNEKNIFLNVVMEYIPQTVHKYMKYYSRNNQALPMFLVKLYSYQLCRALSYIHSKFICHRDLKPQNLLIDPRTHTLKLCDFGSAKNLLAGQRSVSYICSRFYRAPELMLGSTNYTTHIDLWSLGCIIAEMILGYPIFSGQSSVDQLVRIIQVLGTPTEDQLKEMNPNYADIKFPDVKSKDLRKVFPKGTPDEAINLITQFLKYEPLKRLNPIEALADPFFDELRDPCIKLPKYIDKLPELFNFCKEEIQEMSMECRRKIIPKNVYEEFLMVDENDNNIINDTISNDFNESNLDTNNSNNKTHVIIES
Put plainly: Inhibition of Plasmodium falciparum GSK3 at 1 uM measured after 2 hrs by luciferin-based luminescence assay relative to control; values are per cent of control.

In series [3] the test system is HepG2. In words: Cytotoxicity against human HepG2 cells assessed as reduction in cell viability at 2 uM measured after 48 hrs by cell titre glo luminescence assay. It counts as toxicity, cell-based. The note with it: hepg2, 48 h. The method, boiled down: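 HepG2 cells in DMEM with 10% FBS, seeded at 4000 cells/well and incubated overnight at 37 °C, 5% CO2. Compound added in quadruplicate with constant DMSO, then 48 h incubation. Viability by CellTiter-Glo luminescence, reported as % viable cells; average of two experiments in quadruplicate.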

For series [4], the system named is Plasmodium falciparum. In words: Antiplasmodial activity against Plasmodium falciparum 3D7 infected in human erythrocytes assessed as reduction in parasite growth incubated for 72 hrs by SYBR green I fluorescence based assay. In kind it is functional, organism-based. The note with it: 3D7, 72 h. The method, boiled down:
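P. falciparum 3D7 synchronized by sorbitol at ring stage, set to 2% parasitemia and 2% hematocrit. Compounds dosed at 0–5 μM as 2-fold dilutions in triplicate. Controls were quinacrine 500 nM and 0.5% DMSO. Incubation 72 h at 37 °C in 3% O2/5% CO2/92% N2, then SYBR Green I lysis for 24 h in the dark. Fluorescence ex 485/em 535; normalized to controls; EC50 from dose–response fit.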

Series [5] relates to Plasmodium falciparum. In words: Inhibition of Plasmodium falciparum PK6 at 1 uM measured after 2 hrs by luciferin-based luminescence assay relative to control; values are per cent of control.
A short description of series [6]: Inhibition of Plasmodium falciparum PKG incubated for 30 mins […].
Series [7] in a line: Kinetic solubility of the compound in PBS buffer at pH 7.4. In kind it is physicochemical.
For series [8], the system named is Plasmodium falciparum. Put plainly: Antiplasmodial activity against blood stage plasmodium falciparum assessed as inhibition of parasite growth. In kind it is functional, organism-based.

Structures are written as SMILES.

Take `Cc1ccc(-c2nc(Nc3ccc(C(=O)N4CCC(N5CCCC5)CC4)cc3)ncc2Cl)s1`: the midpoint of inhibition in series [1], the IC50, lay at 14 nM.
Still for that read-out and setting: then `CN1CCN(C(=O)c2ccc(Nc3nccc(-c4cc5ccccc5s4)n3)cc2)CC1`, with 339 nM.
On to `COc1cccc(Nc2nccc(-c3cc4ccccc4s3)n2)c1`, for which, in series [2], the residual activity is 97%.
As to `Cc1cnc(Nc2ccc(C(=O)N3CCC(N4CCCC4)CC3)cc2)nc1-c1ccc(Cl)s1`, the IC50 in series [1] was 14 nM. The cell viability remaining in series [3] stood at 65%. Moreover, in series [4], the EC50 stood at 576 nM.
On to `CN(C)C1CCN(C(=O)c2ccc(Nc3nccc(-c4cc5ccccc5s4)n3)cc2)CC1`, for which the IC50 in series [1] amounted to 216 nM.
For `COC(=O)c1ccc(Nc2nccc(-c3cc4ccccc4s3)n2)cc1`, the figures for the residual activity in series [2] and in series [5] were 71% and 78%, respectively.
In series [1], `O=C(c1ccc(Nc2nccc(-c3cc4ccccc4s3)n2)cc1)N1CCC(N2CC[C@@H](O)C2)CC1` registered an IC50 of 243 nM.
Take `c1ccc(Nc2nccc(-c3cc4ccccc4s3)n2)cc1`: the residual activity in series [2] amounted to 100%.
`O=C(NCCCN1CCOCC1)c1ccc(Nc2nccc(-c3cc4ccccc4s3)n2)cc1`: the IC50 in series [1] was 156 nM.
For `Clc1ccc(Nc2nccc(-c3cc4ccccc4s3)n2)cc1`, the residual activity in series [2] was 89%; in series [5], 92%.
In series [1], `O=C(c1ccc(Nc2ncc(Cl)c(-c3ccc(Cl)s3)n2)cc1)N1CCC(N2CCCC2)CC1` had an IC50 of 11 nM. Further, in series [3], the cell viability remaining was found to be 34%. Further, in series [4], the EC50 was determined as 552 nM.
As to `Clc1ccccc1Nc1nccc(-c2cc3ccccc3s2)n1`, the residual activity in series [2] stood at 100%.
Take `O=C(c1ccc(Nc2nccc(-c3ccc(-c4ccccc4)s3)n2)cc1)N1CCC(N2CCCC2)CC1`: the IC50 in series [1] was found to be 415 nM.
The compound `Cn1cc(-c2ccnc(Nc3ccc(C(=O)N4CCC(N5CCCC5)CC4)cc3)n2)cn1` had an IC50 in series [1] of 645 nM.
Turning to `CN(C)CCCNC(=O)c1ccc(Nc2nccc(-c3cc4ccccc4s3)n2)cc1`, inhibition in series [1] was half-maximal at 319 nM (IC50).
In series [1], `O=C(c1ccc(Nc2nccc(-c3ccccc3)n2)cc1)N1CCC(N2CCCC2)CC1` gave an IC50 of 329 nM.
In turn, `O=C(c1ccc(Nc2nccc(-c3nccs3)n2)cc1)N1CCC(N2CCCC2)CC1` displayed an IC50 in series [1] of 182 nM.
`O=C(c1ccc(Nc2ncc(Br)c(-c3cc4ccccc4s3)n2)cc1)N1CCC(N2CCCC2)CC1` registered an IC50 in series [1] of 57 nM. Besides, the cell viability remaining in series [3] is listed as 47%. In series [4], the EC50 was 300 nM.
On to `O=C(c1ccc(Nc2nccc(-c3ccc(CO)s3)n2)cc1)N1CCC(N2CCCC2)CC1`, for which the IC50 in series [1] amounted to 563 nM.
On the same count and under the same terms, to `O=C(c1ccc(Nc2nccc(-c3cc4ccccc4s3)n2)cc1)N1CCC(N2CC[C@H](O)C2)CC1` belongs 264 nM.
In series [1], `O=C(c1ccc(Nc2nccc(-c3cccs3)n2)cc1)N1CCC(N2CCCC2)CC1` displayed an IC50 of 236 nM.
On the same count and under the same terms, then `CN1CCN(CCCNC(=O)c2ccc(Nc3nccc(-c4cc5ccccc5s4)n3)cc2)CC1`, with 153 nM.
Regarding `O=C(c1ccc(Nc2nccc(-c3ccc4ccccc4c3)n2)cc1)N1CCC(N2CCCC2)CC1`, in series [1], the IC50 is 359 nM. Further, the cell viability remaining in series [3] is given as 82%. Further, the EC50 in series [4] was 541 nM.
For the compound `Cc1cnc(Nc2ccc(C(=O)NCCCN3CCOCC3)cc2)nc1-c1ccc(Cl)s1`, in series [1], the IC50 turned out to be 12 nM.
The same measure, in the same setting: to `O=C(c1ccc(Nc2nccc(-c3cc4ccccc4s3)n2)cc1)N1CCC(N2CCCCC2)CC1` belongs 115 nM.
Turning to `O=C(c1ccc(Nc2ncc(Cl)c(-c3cc4ccccc4s3)n2)cc1)N1CCC(N2CCCC2)CC1`, in series [1], the IC50 worked out at 19 nM. The cell viability remaining in series [3] amounted to 61%. Moreover, in series [4], the EC50 was determined as 991 nM.
`O=C(c1ccc(Nc2nccc(-c3ccco3)n2)cc1)N1CCC(N2CCCC2)CC1` had an IC50 in series [1] of 768 nM.
With `Cc1ccc(-c2nc(Nc3ccc(C(=O)N4CCC(N5CCCC5)CC4)cc3)ncc2C)s1`, the midpoint of inhibition in series [1], the IC50, lay at 28 nM.
On the same count and under the same terms, to `CCCN(C)C1CCN(C(=O)c2ccc(Nc3nccc(-c4cc5ccccc5s4)n3)cc2)CC1` belongs 181 nM.
In turn, `O=C(NCCCN1CCOCC1)c1ccc(Nc2ncc(Cl)c(-c3ccc(Cl)s3)n2)cc1` returned an IC50 in series [1] of 8 nM. In addition, the cell viability remaining in series [3] was found to be 65%. Also, the EC50 in series [4] worked out at 1400 nM.
With `O=C(c1ccc(Nc2nccc(-c3ccc(Cl)s3)n2)cc1)N1CCC(N2CCCC2)CC1`, the IC50 in series [1] is 130 nM.
Take `Clc1cccc(Nc2nccc(-c3cc4ccccc4s3)n2)c1`: in series [2], the residual activity is 89%.
In series [1], `O=C(c1ccc(Nc2nccc(-c3ccc(COCC(F)(F)F)s3)n2)cc1)N1CCC(N2CCCC2)CC1` came in with a half-maximal inhibitory concentration (IC50) of 292 nM. Also, the cell viability remaining in series [3] is listed as 87%. The EC50 in series [4] stood at 810 nM.
In series [1], `COc1cnc(Nc2ccc(C(=O)N3CCC(N4CCCC4)CC3)cc2)nc1-c1cc2ccccc2s1` came in with an IC50 of 294 nM.
With `Cc1cn2c(-c3ccnc(NCC4CC4)n3)c(-c3ccc(F)c(NS(C)(=O)=O)c3)nc2cc1CN(C)C`, the midpoint of inhibition in series [6], the IC50, lay at 2.1 nM.
As to `CS(=O)(=O)CCCNC(=O)c1ccc(Nc2nccc(-c3cc4ccccc4s3)n2)cc1`, inhibition in series [1] was half-maximal at 215 nM (IC50).
`c1ccc2sc(-c3ccnc(Nc4ccc(CN5CCC(N6CCCC6)CC5)cc4)n3)cc2c1` gave an IC50 in series [1] of 173 nM. Besides, the cell viability remaining in series [3] is on record as 97%. In addition, the EC50 in series [4] worked out at 60 nM.
For `O=C(c1ccc(Nc2nccc(-c3cc4ccccc4s3)n2)cc1)N1CCC(N2CCCC2)CC1`, the Kinetic_solubility in series [7] turned out to be 19.4 µg/mL. The compound further returned an IC50 in series [1] of 460 nM. For the same compound, the cell viability remaining in series [3] was 103%. Moreover, in series [4], the EC50 was determined as 280 nM.
In series [2], `COc1ccccc1Nc1nccc(-c2cc3ccccc3s2)n1` came in with a residual activity of 100%.
Still for that read-out and setting: then `c1ccc(CNc2nccc(-c3cc4ccccc4s3)n2)cc1`, with 100%.
`O=C(NC1CC1)c1ccc(Nc2nccc(-c3cc4ccccc4s3)n2)cc1`: 407 nM corresponded to half-maximal inhibition in series [1] (IC50).
In series [1], `O=C(c1ccc(Nc2nccc(-c3cc4ccccc4s3)n2)cc1)N1CCNCC1` showed a 50% inhibitory concentration (IC50) of 398 nM.
The compound `CN1CCC(NC(=O)c2ccc(Nc3nccc(-c4cc5ccccc5s4)n3)cc2)CC1` returned an IC50 in series [1] of 340 nM.
Regarding `CC(C)n1cnc2c(NCc3ccccc3)nc(NCCO)nc21`, in series [8], the IC50 worked out at 130000 nM.
On to `O=C(c1ccc(Nc2nccc(-c3ccc(Cl)c(Cl)c3)n2)cc1)N1CCC(N2CCCC2)CC1`, for which the IC50 in series [1] is 382 nM.
In series [1], `Cc1cnc(Nc2ccc(C(=O)N3CCC(N4CCCC4)CC3)cc2)nc1-c1cc2ccccc2s1` came in with an IC50 of 45 nM. In series [3], the cell viability remaining is 66%. Also, in series [4], the EC50 was determined as 760 nM.
For `O=C(c1ccc(Nc2nccc(-c3cc4ccccc4o3)n2)cc1)N1CCC(N2CCCC2)CC1`, the midpoint of inhibition in series [1], the IC50, lay at 317 nM.
In series [1], `O=C(c1ccc(Nc2ncc(C3CC3)c(-c3cc4ccccc4s3)n2)cc1)N1CCC(N2CCCC2)CC1` displayed an IC50 of 114 nM. The cell viability remaining in series [3] came out at 55%. Further, the EC50 in series [4] turned out to be 646 nM.
In the case of `N#Cc1cnc(Nc2ccc(C(=O)N3CCC(N4CCCC4)CC3)cc2)nc1-c1cc2ccccc2s1`, the half-inhibitory concentration (IC50) in series [1] amounted to 77 nM. For the same compound, in series [3], the cell viability remaining came to 84%. The EC50 in series [4] is 322 nM.
Consider `COc1ccc(Nc2nccc(-c3cc4ccccc4s3)n2)cc1`, for which the figures for the residual activity in series [2] and in series [5] were 97% and 88%, respectively.
In series [1], `Cc1ccc(-c2nc(Nc3ccc(C(=O)NCCCN4CCOCC4)cc3)ncc2Cl)s1` returned an IC50 of 16 nM. In addition, the cell viability remaining in series [3] is listed as 54%. Moreover, in series [4], the EC50 stood at 2600 nM.
As for `O=C(c1ccc(Nc2ncc(F)c(-c3cc4ccccc4s3)n2)cc1)N1CCC(N2CCCC2)CC1`, the midpoint of inhibition in series [1], the IC50, lay at 66 nM. Also, the cell viability remaining in series [3] turned out to be 79%. Moreover, the concentration giving a half-maximal response (EC50) in series [4] amounted to 607 nM.
The compound `Cc1ccc(-c2ccnc(Nc3ccc(C(=O)N4CCC(N5CCCC5)CC4)cc3)n2)s1` registered an IC50 in series [1] of 222 nM.
Take `O=C(O)c1ccc(Nc2nccc(-c3cc4ccccc4s3)n2)cc1`: the residual activity in series [2] was 33%.

Broadly, the IC50 is the midpoint of a concentration-inhibition curve. As usually defined, the residual activity is the share of the control activity or signal that is left under treatment. Low readings indicate a large loss of activity, high ones a small loss of activity. In general, EC50 refers to the concentration at which the effect is half-maximal.
